The values below come from ChEMBL document CHEMBL1121550, “Amino acid and dipeptide derivatives of daunorubicin. 1. Synthesis, physicochemical properties, and lysosomal digestion” (J Med Chem, 1980).

For assay [1], the system named is Nucleic Acid. The assay can be described thus: Apparent binding affinity to herring sperm DNA at 25 degree Celsius in PBS buffer with pH 7.4. The conditions noted are these: Clupeidae. The class given is nucleic-acid assay. In a few lines: (§1)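 Spectral titration: drug at 200 µg/mL in PBS pH 7.4 (NaCl 137 mM, KCl 3 mM, Na2HPO4 8 mM, KH2PO4 1.5 mM) titrated with 0.05–2.00 mL highly polymerized herring sperm DNA (2.34 mg/mL in 0.9% NaCl), made to 4.0 mL. Free and bound drug estimated from absorbance at 475 nm; Scatchard plot (nx/Df vs nx) yields Ka and nmax.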

Assay [2] deals with Nucleic Acid. The assay is described as follows: Maximal binding (nmax) sites to herring sperm DNA. Estimated from Scatchard plots. It is filed as nucleic-acid assay. The settings on record: Clupeidae. In a few lines:
as §1

On to `COc1cccc2c1C(=O)c1c(O)c3c(c(O)c1C2=O)C[C@@](O)(C(C)=O)C[C@@H]3OC1CC(NC(=O)C(N)C(C)C)C(O)C(C)O1` (stereo partly drawn), for which the Ka with Nucleic Acid [1] worked out at 110000 M⁻¹. Also, in the assay on Nucleic Acid [2], the Maximal binding is 0.18.

For `COc1cccc2c1C(=O)c1c(O)c3c(c(O)c1C2=O)C[C@@](O)(C(C)=O)C[C@@H]3O[C@H]1C[C@H](NC(=O)[C@H](CC(C)C)NC(=O)[C@H](C)N)[C@H](O)[C@H](C)O1`, in the assay on Nucleic Acid [1], the Ka was 20000 M⁻¹. Moreover, in the assay on Nucleic Acid [2], the Maximal binding was 0.17.

`CCC(C)C(N)C(=O)NC1CC(O[C@H]2C[C@](O)(C(C)=O)Cc3c(O)c4c(c(O)c32)C(=O)c2c(OC)cccc2C4=O)OC(C)C1O` (stereo partly drawn): the Ka in the assay with Nucleic Acid [1] came to 110000 M⁻¹. Moreover, the Maximal binding in the assay on Nucleic Acid [2] was 0.19.

For the compound `COc1cccc2c1C(=O)c1c(O)c3c(c(O)c1C2=O)C[C@@](O)(C(C)=O)C[C@@H]3OC1CC(NC(=O)C(CC(C)C)NC(=O)CN)C(O)C(C)O1` (stereo partly drawn), in the assay with Nucleic Acid [1], the Ka was 30000 M⁻¹. Moreover, the Maximal binding in the assay on Nucleic Acid [2] was 0.14.

On to `COc1cccc2c1C(=O)c1c(O)c3c(c(O)c1C2=O)C[C@@](O)(C(C)=O)C[C@@H]3OC1CC(NC(=O)C(N)CC(C)C)C(O)C(C)O1` (stereo partly drawn), for which the Ka in the assay with Nucleic Acid [1] worked out at 130000 M⁻¹. Also, the Maximal binding with Nucleic Acid [2] was 0.2.

As to `COc1cccc2c1C(=O)c1c(O)c3c(c(O)c1C2=O)C[C@@](O)(C(C)=O)C[C@@H]3O[C@H]1C[C@H](NC(=O)[C@H](C)N)[C@H](O)[C@H](C)O1`, the Ka with Nucleic Acid [1] came out at 90000 M⁻¹. Besides, the Maximal binding in the assay with Nucleic Acid [2] was 0.19.

In the case of `COc1cccc2c1C(=O)c1c(O)c3c(c(O)c1C2=O)C[C@@](O)(C(C)=O)C[C@@H]3O[C@H]1C[C@H](N)[C@H](O)[C@H](C)O1`, the Ka in the assay on Nucleic Acid [1] amounted to 310000 M⁻¹. Besides, in the assay on Nucleic Acid [2], the Maximal binding is 0.16.

`COc1cccc2c1C(=O)c1c(O)c3c(c(O)c1C2=O)C[C@@](O)(C(C)=O)C[C@@H]3O[C@H]1C[C@H](NC(=O)[C@H](C)NC(=O)[C@@H](N)CC(C)C)[C@H](O)[C@H](C)O1`: the Ka in the assay with Nucleic Acid [1] amounted to 40000 M⁻¹. In addition, in the assay with Nucleic Acid [2], the Maximal binding is 0.12.

With `COc1cccc2c1C(=O)c1c(O)c3c(c(O)c1C2=O)C[C@@](O)(C(C)=O)C[C@@H]3OC1CC(NC(=O)CN)C(O)C(C)O1` (stereo partly drawn), the Ka in the assay with Nucleic Acid [1] was determined as 130000 M⁻¹. Moreover, the Maximal binding in the assay with Nucleic Acid [2] was 0.16.
